Source: PubChem (several laboratories)
Hck-Nef inh: inhibitors of human Hck kinase activated by Nef; P08631; Recombinant Hck-YEEI plus Nef, Z-Lyte FRET kinase assay; inhibition, % at 20 µM; 220,000 compounds, 0.68% hits; AID 463187;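 active = Hck-Nef kinase inhibition above about 50%, limit read from the data; inactive = inhibition below that limit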;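 note: 0% = DMSO with Hck plus Nef and 100% = Hck alone without Nef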
Target sequence (P08631 whole entry, looked up): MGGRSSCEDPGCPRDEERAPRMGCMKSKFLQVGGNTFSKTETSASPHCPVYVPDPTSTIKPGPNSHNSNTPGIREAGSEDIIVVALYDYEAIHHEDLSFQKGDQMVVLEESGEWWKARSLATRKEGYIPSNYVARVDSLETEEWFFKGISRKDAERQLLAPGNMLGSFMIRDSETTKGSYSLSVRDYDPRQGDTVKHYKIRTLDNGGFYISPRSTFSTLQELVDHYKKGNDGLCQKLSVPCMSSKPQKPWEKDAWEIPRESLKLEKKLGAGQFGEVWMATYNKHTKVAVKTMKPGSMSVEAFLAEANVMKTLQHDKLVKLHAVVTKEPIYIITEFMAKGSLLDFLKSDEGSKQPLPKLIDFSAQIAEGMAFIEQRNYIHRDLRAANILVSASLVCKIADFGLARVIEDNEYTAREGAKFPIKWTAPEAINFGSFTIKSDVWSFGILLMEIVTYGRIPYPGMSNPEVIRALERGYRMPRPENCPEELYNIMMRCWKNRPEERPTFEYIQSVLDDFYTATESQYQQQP
Runt-SMMHC FRET: Runt domain-CBFb-SMMHC interaction inhibition | 220,000 compounds, 0.74% hits | Cerulean-Runt/Venus-CBFb-SMMHC FRET ratio 530/480, 1 h | inhibition, % at 20 µM | Q01196+Q13951 | AID 1434;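 active = mean inhibition across duplicate retests at 20 µM reaching about 50%, limit read from the data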;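 note: 0% = DMSO wells and 100% = wells with excess untagged CBFb-SMMHC; inhibitors lower the FRET ratio by blocking Runt binding to CBFb-SMMHC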
Runt-CBFb FRET: inhibitors of human RUNX1 Runt domain binding to CBFb | Q01196+Q13951 | Cerulean-Runt/Venus-CBFb FRET ratio 530/480, 1 h | inhibition, % at 20 µM | 220,000 compounds, 0.46% hits | AID 1496;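 active = inhibition over about 50% at 20 µM in the single-dose screen, limit read from the data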;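 note: 0% = DMSO wells and 100% = excess unlabeled CBFb competitor control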
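Assay system: Cerulean-Runt domain fusion protein, energy donor; Signal: fluorescence energy transfer, 422 nm excitation, 530/480 nm emission; Timing: 1 h compound exposure, room temperature; Control set: unlabeled CBFb; Medium: Tris buffer pH 7.5 with salts and BSA; Compound: single test concentration of 20 µM, 1% DMSO final; Probe or stimulus: Venus-CBFb 100 nM.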
RanGTP-Impb inh: disruptors of Ran-importin-beta complex formation – biochemical, FRET, CFP-Ran, YFP-importin-beta, homogeneous, primary screen; cell-free CFP-Ran/YFP-importin-beta FRET ratio; inhibition, % (no concentration beside the values); 300,000 compounds, 1.1% hits; AID 2216;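 active = more than half of the replicate wells show a fall in the fluorescence ratio signal beyond about 16%, limit read from the data, passing the limit was not always enough; inconclusive = exactly half of the replicate wells pass the set limit; inactive = fewer than half of replicates pass the limit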;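 note: 0% = DMSO wells and 100% = Ran loaded with GDP instead of GTP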
CaV13 ICDI inh: Disruptors of the CACNA1D IQ motif to Ca2+-dependent inactivation inhibitor domain association, primary screening, Förster resonance energy transfer in intact living …; HEK cells, CFP/YFP FRET ICDI-IQ, plate reader, 10 min; percent FRET-ratio fall versus neutral wells; inhibition, % at 12.3 µM; 340,000 compounds, 0.098% hits; AID 743397;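 active = mean replicate inhibition of at least 30% and at least 1% of replicates passing that level; inconclusive = only one of the two criteria is met; inactive = neither criterion is met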;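 note: 0% = median of the neutral control wells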
An asterisk follows results filed as active; ? = inconclusive; . = not tested or not shown. Rows were chosen to be rich in hits. Some 1.5% of all compounds tested hit in one or more screens of this group.

SMILES	Hck-Nef inh	Runt-SMMHC FRET	Runt-CBFb FRET	RanGTP-Impb inh	CaV13 ICDI inh
O=C1NC[C@@H](CCCCN2C[C@H](Cc3ccc(O)cc3)N(CCC3CCCCC3)C(=O)C2=O)N(CCc2ccc(O)cc2)C1=O	.	.	.	.	-3
CC(=O)c1sc(Nc2nc3ccc(F)cc3s2)nc1C	37	79*	59*	47*	.
Cc1ccc(C(=O)N(C)CCOc2ccccc2)cc1S(=O)(=O)N1CCOCC1	.	.	.	.	-2
CC(C)c1nnc(SCC(=O)NC2CCCC2)n1C	.	.	.	3	-3
COc1ccc(Cc2c(-c3ccc(F)cc3)nc3ccc(Cl)cn23)c(C)c1	.	.	.	.	-4
Cc1ccccc1N1CCN(C(=S)c2ccc([N+](=O)[O-])cc2)CC1	9	27	35	26*	-19
Cc1ccc(C(=O)N/N=c2\oc3ccccc3cc2C(N)=O)cc1	.	.	.	-5	-6
CSc1ccc(/C=C(\C(=O)O)c2ccc(S(=O)(=O)N3CCCCC3)s2)cc1	2	26	9	45*	-8
CCOC(=O)/C(C#N)=C1\C(=O)N(Cc2ccccc2)c2ccccc21	7	11	5	1	-29
COC(=O)c1ccc(CNC(=O)C2CCC(=O)N(CCN3CCOCC3)C2)cc1 (centres undefined)	.	.	.	4	-6
CCCc1cc(=O)[nH]c2nnc(SCC(=O)NC3CCCCC3)n12	.	.	.	1	-6
Cc1ccc2c(COC(=O)CC3Sc4ccccc4NC3=O)cc(=O)oc2c1C (centres undefined)	3	2	-5	-2	3
Cc1ccc(NC(=O)c2c(F)cccc2Cl)cc1S(=O)(=O)N1CCOCC1	.	.	.	.	-6
Fc1ccc(C2CC(c3cccs3)=NN2c2ccccc2)cc1 (centres undefined)	39	79*	25	1	-6
C/C(C/C(C)=C1/SC(=S)NC1=O)=C1\SC(=S)NC1=O	75*	20	37	.	-5
O=C1OCCN1C(=O)[C@H]1[C@H](c2ccc(F)cc2)C(c2cccc(Cl)c2)=NN1c1ccc(Br)cc1	.	.	.	.	-8
COC(=O)c1c(N)n(CCCN2CCOCC2)c2nc3ccccc3nc12	28	130*	66*	21*	-3
N#C/C(=C\c1ccc(-c2ccc(C(=O)O)cc2)o1)C(=O)NCC1CCCO1 (centres undefined)	5	29	14	30*	.
COC(=O)C1=C(C)N(C)C(=S)NC1c1c(OC)ccc2ccccc12 (centres undefined)	-15	1	6	0	6
Cc1nn(C)c(C)c1NS(=O)(=O)c1c(C)n[nH]c1C	.	.	.	.	-9
Nc1ccc(-c2cnc3ccccc3n2)cc1	.	.	.	3	-67
O=C(O)c1ccc(Cl)c(S(=O)(=O)Nc2ccc3[nH]c(=O)[nH]c3c2)c1	11	-13	4	22*	2
Clc1ccc(-c2cn3cccnc3n2)cc1	0	-3	3	5	0
Cc1cccc(C)c1NC(=S)N(CCN(C)C)Cc1cccs1	23	2	0	-1	-6
O=C(c1ccc(Cl)cc1)N1CCN(c2ccc(F)cc2)CC1	10	72*	18	3	-5
SMILES	Hck-Nef inh	Runt-SMMHC FRET	Runt-CBFb FRET	RanGTP-Impb inh	CaV13 ICDI inh
N=c1c(C(=O)NC2CCCC2)cc2c(=O)n3ccccc3nc2n1C1CCCCC1	.	.	.	181*	16
Cc1ccc2[nH]c(=O)c(CN(CCc3ccccc3)Cc3nnnn3CC3CCCO3)cc2c1 (centres undefined)	-1	-16	4	-4	-9
C=CCn1c(=N)c(C(=O)NCCCOC)cc2c(=O)n3cc(C)ccc3nc21	187*	79*	10	2	25
CCN(CC)Cc1nc2c(c(=O)[nH]1)C1(CCCCC1)Cc1ccccc1-2	1	33	-2	30*	-9
N#C/C(=C\c1c(Oc2ccc(Cl)cc2)nc2ccccn2c1=O)C(=O)NC1CCS(=O)(=O)C1 (centres undefined)	.	.	.	51*	0
Cc1cc(C)c(OCC(=O)OCC(=O)N(C)C2CCS(=O)(=O)C2)c(C)c1 (centres undefined)	.	.	.	9	-7
N#CC(c1nc2ccccc2nc1N1CCOCC1)S(=O)(=O)c1ccccc1 (centres undefined)	-14	3	14	16*	-5
Cc1ccc(NC(=S)N2CCCC(CO)C2)c(C)c1 (centres undefined)	-41	1	0	?	-5
CN(C)CCN1C(=O)C(O)=C(C(=O)c2cc3ccccc3o2)C1c1ccccn1 (centres undefined)	0	-10	0	25*	.
CCCNC(=O)c1c(N)n(-c2cc(OC)cc(OC)c2)c2nc3ccccc3nc12	23	109*	33	58*	-1
